Source: ChEMBL document CHEMBL3779840, “Discovery of 2-((3-Amino-4-methylphenyl)amino)-N-(2-methyl-5-(3-(trifluoromethyl)benzamido)phenyl)-4-(methylamino)pyrimidine-5-carboxamide (CHMFL-ABL-053) as a Potent, Selective, and Orally Available BCR-ABL/SRC/p38 Kinase Inhibitor for Chronic Myeloid Leukemia” (J Med Chem, 2016)
Activity calls are given as the source filed them. No cut-off for these calls is given here.

Assays:
Mus musculus = experiment: Toxicity in nu/nu mouse xenografted with K562 cells assessed as decrease in body weight at 25 and 50 mg/kg/day, qd administered through oral gavage for 16 days measured every day during compound dosing; format: organism-based; conditions: in vivo, 384 h
Outline: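 Female nu/nu mice carrying established K562 xenografts received oral treatment once daily at 25.0 or 50.0 mg/kg/d, or vehicle, starting when tumours reached 200 to 400 mm3. There were 5 animals per group and dosing lasted 16 days. Body weight was expressed relative to initial weight (set as 100%), and mortality was recorded. Data are given as mean ± SEM.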

[1] = molecular target: Epithelial discoidin domain-containing receptor 1 (Homo sapiens, UniProt Q08345); experiment: Inhibition of GST-tagged human DDR1 (440 to 876 residues) expressed in Baculovirus expression system
[2] = molecular target: Mast/stem cell growth factor receptor Kit (Homo sapiens, UniProt P10721); experiment: Inhibition of His-tagged recombinant human c-Kit […] expressed in mammalian expression system
Sequence of Mast/stem cell growth factor receptor Kit (P10721 whole entry): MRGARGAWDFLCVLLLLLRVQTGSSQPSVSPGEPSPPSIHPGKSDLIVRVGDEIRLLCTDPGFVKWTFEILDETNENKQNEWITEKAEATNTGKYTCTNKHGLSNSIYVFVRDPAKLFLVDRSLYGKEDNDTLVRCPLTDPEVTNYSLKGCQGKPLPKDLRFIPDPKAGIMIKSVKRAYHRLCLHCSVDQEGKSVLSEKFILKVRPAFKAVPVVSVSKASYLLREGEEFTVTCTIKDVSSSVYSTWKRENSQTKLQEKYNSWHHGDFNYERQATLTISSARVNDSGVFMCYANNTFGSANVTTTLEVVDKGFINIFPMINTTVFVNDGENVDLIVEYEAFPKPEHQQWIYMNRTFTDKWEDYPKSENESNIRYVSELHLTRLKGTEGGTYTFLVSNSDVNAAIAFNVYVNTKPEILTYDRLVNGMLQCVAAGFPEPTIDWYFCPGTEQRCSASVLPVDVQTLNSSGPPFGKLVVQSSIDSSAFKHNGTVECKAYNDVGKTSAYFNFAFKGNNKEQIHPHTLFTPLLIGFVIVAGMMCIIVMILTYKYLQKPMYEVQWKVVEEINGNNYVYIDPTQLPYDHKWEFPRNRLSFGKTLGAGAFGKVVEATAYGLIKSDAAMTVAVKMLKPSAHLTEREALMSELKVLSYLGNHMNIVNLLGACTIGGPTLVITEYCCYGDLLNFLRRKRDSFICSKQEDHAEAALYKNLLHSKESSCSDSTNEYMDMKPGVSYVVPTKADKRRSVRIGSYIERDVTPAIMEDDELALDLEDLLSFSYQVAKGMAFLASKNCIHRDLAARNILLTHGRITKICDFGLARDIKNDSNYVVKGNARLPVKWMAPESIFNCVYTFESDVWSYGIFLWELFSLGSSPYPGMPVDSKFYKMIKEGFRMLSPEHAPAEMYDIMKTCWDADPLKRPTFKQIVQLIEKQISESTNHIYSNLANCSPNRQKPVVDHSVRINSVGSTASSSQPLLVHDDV

[3] = molecular target: T1, Proto-oncogene tyrosine-protein kinase Src (Homo sapiens, UniProt P12931); experiment: Inhibition of full length recombinant human C-terminal His-tagged SRC expressed in Baculovirus expression system
T1 sequence (P12931 2-536 limits assumed): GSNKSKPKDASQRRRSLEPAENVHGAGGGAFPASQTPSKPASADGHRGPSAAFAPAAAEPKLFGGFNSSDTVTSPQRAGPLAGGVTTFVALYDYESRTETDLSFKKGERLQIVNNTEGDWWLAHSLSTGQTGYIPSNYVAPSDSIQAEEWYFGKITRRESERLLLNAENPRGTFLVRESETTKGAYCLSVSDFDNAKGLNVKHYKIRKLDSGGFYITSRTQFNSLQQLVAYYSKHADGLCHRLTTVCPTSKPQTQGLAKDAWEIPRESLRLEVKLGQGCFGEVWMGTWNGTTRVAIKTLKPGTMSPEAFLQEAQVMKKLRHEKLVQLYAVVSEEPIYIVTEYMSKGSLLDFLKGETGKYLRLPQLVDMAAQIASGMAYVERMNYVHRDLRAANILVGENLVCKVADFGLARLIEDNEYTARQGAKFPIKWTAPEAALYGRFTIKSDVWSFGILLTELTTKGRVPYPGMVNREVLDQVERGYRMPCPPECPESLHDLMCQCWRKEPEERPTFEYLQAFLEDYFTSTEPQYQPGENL
Outline: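 IC50 values were determined with the Invitrogen SelectScreen biochemical kinase assay.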

[4] = Antiproliferative activity against human U937 cells assessed as cell viability after 72 hrs by CellTiter-Glo or CCK-8 assay; format: functional; conditions: U-937, 72 h
HEL = experiment: Antiproliferative activity against human HEL cells assessed as cell viability after 72 hrs by CellTiter-Glo or CCK-8 assay; format: functional
[5] = Antiproliferative activity against […] CHL cells assessed as cell viability after 72 hrs by CellTiter-Glo or CCK-8 assay; format: cell-based, Cricetulus griseus; conditions: chinese hamster
[6] = molecular target: T2, Bcr/Abl fusion protein (Homo sapiens) (UniProt P00519+P11274); experiment: Inhibition of BCR/ABL autophosphorylation at Y245 site in human KU812 cells at 300 nM after 1 hr by immunoblotting method; format: cell-based
T2 sequence (P00519 whole entry, looked up, the tested form may be a part): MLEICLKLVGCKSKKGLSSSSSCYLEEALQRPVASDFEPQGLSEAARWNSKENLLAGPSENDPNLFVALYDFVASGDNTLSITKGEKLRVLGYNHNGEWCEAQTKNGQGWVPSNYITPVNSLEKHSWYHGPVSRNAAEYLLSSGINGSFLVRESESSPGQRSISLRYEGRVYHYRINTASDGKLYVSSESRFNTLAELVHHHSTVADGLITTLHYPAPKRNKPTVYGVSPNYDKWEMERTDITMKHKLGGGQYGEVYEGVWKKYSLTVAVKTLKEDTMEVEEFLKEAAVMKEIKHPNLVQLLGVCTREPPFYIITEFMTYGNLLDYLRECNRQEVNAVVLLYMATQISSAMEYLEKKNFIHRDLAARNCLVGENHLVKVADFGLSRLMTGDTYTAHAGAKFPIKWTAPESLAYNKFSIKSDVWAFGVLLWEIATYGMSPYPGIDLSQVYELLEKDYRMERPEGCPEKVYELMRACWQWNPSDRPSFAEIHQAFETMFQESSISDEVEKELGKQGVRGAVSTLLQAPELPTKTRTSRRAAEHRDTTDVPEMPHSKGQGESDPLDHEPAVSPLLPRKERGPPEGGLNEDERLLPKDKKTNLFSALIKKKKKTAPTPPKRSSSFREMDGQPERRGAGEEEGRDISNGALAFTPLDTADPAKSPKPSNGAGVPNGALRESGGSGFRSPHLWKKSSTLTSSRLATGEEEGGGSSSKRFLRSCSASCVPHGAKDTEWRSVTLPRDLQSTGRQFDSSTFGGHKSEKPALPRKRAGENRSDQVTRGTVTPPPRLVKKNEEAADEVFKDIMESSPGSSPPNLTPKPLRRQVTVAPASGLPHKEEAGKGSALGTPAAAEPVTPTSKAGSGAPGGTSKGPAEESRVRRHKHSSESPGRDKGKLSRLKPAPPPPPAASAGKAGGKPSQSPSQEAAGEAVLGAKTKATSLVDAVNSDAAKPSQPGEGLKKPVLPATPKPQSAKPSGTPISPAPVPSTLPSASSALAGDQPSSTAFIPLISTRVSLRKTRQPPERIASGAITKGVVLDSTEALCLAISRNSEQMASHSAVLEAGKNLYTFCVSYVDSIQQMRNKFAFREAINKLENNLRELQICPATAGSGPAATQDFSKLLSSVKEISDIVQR
T2 sequence (P11274 whole entry, looked up, the tested form may be a part): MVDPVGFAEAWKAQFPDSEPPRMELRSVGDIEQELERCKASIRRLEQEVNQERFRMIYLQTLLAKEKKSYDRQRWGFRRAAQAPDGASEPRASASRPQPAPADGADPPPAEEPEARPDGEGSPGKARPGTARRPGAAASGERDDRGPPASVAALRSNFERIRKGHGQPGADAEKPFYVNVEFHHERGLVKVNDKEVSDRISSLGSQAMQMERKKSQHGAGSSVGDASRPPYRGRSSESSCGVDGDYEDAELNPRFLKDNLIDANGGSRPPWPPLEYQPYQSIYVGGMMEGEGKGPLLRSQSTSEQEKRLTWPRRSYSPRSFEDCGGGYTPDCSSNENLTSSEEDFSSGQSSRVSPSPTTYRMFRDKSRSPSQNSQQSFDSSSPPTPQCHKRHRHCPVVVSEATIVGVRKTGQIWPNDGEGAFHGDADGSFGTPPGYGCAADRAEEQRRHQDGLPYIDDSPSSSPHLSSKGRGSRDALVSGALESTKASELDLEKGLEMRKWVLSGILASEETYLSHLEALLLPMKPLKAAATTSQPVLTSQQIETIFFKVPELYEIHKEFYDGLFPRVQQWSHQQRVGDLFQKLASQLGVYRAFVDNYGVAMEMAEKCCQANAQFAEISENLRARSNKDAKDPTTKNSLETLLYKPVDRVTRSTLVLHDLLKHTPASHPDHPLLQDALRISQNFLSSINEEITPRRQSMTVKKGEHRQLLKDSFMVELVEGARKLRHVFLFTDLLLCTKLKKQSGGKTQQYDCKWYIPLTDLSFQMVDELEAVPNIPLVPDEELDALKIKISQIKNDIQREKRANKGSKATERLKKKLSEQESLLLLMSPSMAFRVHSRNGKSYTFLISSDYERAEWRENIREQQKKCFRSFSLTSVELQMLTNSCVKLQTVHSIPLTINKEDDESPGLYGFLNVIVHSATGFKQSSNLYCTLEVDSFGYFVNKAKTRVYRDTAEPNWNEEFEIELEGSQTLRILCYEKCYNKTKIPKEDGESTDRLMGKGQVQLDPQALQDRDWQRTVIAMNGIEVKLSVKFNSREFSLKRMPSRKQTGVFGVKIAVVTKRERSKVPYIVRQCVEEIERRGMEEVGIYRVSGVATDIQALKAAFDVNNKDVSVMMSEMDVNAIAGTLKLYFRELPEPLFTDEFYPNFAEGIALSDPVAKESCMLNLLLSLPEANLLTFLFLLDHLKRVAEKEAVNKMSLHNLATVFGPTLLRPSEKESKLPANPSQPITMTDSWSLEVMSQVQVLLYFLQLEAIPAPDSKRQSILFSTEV
Outline: (§1)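 KU812, K562 and MEG-01 cells were exposed to compound at the indicated concentrations for 1 h. Whole-cell lysates were then analysed by Western blot for phosphorylated signaling proteins.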

[7] = molecular target: T2, Bcr/Abl fusion protein (Homo sapiens); experiment: Inhibition of BCR/ABL autophosphorylation at Y245 site in human MEG01 cells at 300 nM after 1 hr by immunoblotting method; format: cell-based; conditions: MEG-01; outline: as §1
[8] = molecular target: T2, Bcr/Abl fusion protein (Homo sapiens); experiment: Inhibition of BCR/ABL in human K562 cells assessed as downregulation of Stat5 phosphorylation at […] site after 1 hr by immunoblotting method; format: cell-based; outline: as §1
[9] = molecular target: T2, Bcr/Abl fusion protein (Homo sapiens); experiment: Inhibition of BCR/ABL in human KU812 cells assessed as downregulation of Stat5 phosphorylation at […] site after 1 hr by immunoblotting method; format: cell-based; outline: as §1
[10] = molecular target: T2, Bcr/Abl fusion protein (Homo sapiens); experiment: Inhibition of BCR/ABL in human K562 cells assessed as downregulation of CrkL phosphorylation at […] site after 1 hr by immunoblotting method; format: cell-based; outline: as §1
[11] = molecular target: T2, Bcr/Abl fusion protein (Homo sapiens); experiment: Inhibition of BCR/ABL in human KU812 cells assessed as downregulation of CrkL phosphorylation at […] site after 1 hr by immunoblotting method; format: cell-based; outline: as §1
[12] = molecular target: T2, Bcr/Abl fusion protein (Homo sapiens); experiment: Inhibition of BCR/ABL in human MEG01 cells assessed as downregulation of CrkL phosphorylation at […] site after 1 hr by immunoblotting method; format: cell-based; conditions: MEG-01; outline: as §1
[13] = molecular target: Mitogen-activated protein kinase 14 (Homo sapiens, UniProt Q16539); experiment: Inhibition of P38-alpha phosphorylation in human K562 cells at 0.01 to 3 uM after 1 hr by immunoblotting method; format: cell-based; outline: as §1
[14] = molecular target: T1, Proto-oncogene tyrosine-protein kinase Src; experiment: Inhibition of SRC phosphorylation in human K562 cells at 0.01 to 3 uM after 1 hr by immunoblotting method; format: cell-based
Outline: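 Cells were treated for 1 h at the indicated concentrations. Whole-cell lysates were then analysed by Western blot for phosphorylation of signalling proteins in the BCR-ABL pathway.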

K562 [15] = experiment: Induction of cell cycle arrest in human K562 cells assessed as accumulation at G0/G1-phase after 12 hrs by propidium iodide/RNase staining based flow cytometry; format: functional
MEG-01 [16] = experiment: Induction of cell cycle arrest in human MEG01 cells assessed as accumulation at G0/G1-phase after 12 hrs by propidium iodide/RNase staining based flow cytometry; format: functional
MEG-01 [17] = experiment: Induction of apoptosis in human MEG01 cells assessed as increase in cleaved caspase3 level at 100 nM after 48 hrs by immunoblotting method; format: functional, cell-based
KU812 cell line = experiment: Induction of apoptosis in human KU812 cells assessed as increase in cleaved caspase3 level at 100 nM after 24 hrs by immunoblotting method; format: functional, cell-based
[18] = Half life in Sprague-Dawley rat at 1 mg/kg, iv; format: ADME, organism-based; conditions: in vivo
[19] = Half life in Sprague-Dawley rat at 10 mg/kg, po; format: ADME, organism-based; conditions: in vivo
[20] = Tmax in Sprague-Dawley rat at 10 mg/kg, po; format: ADME, organism-based; conditions: in vivo
[21] = Cmax in Sprague-Dawley rat at 10 mg/kg, po; format: ADME, organism-based; set-up: dose 10 mg/kg, route oral; conditions: in vivo
[22] = Apparent clearance in Sprague-Dawley rat at 1 mg/kg, iv; format: ADME, organism-based; conditions: in vivo, read-out: CL(app) (converted)
[23] = Mean residence time (0 to infinity) in Sprague-Dawley rat at 10 mg/kg, po; format: ADME, organism-based; conditions: in vivo
[24] = Oral bioavailability in Sprague-Dawley rat at 10 mg/kg; format: ADME, organism-based; conditions: in vivo
K562 [25] = experiment: Antitumor activity against human K562 cells xenografted in nu/nu mouse assessed as tumor growth inhibition at 50 mg/kg/day, qd administered through oral gavage measured after 16 days; format: functional; conditions: 384 h, read-out: TGI
Outline: (§2)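 Female nu/nu mice bore established K562 xenografts and received daily oral dosing at 25.0 or 50.0 mg/kg/d, or vehicle, starting when tumors reached 200 to 400 mm3, for 16 days. Groups had 5 animals; data are mean ± SEM. Tumor size and body weight were normalized to initial values, and final tumor weight was recorded. Tumor tissue was stained with HE, Ki-67 and TUNEL.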

K562 [26] = experiment: Antiproliferative activity against human K562 cells xenografted in nu/nu mouse at 25 and 50 mg/kg/day, qd administered through oral gavage measured after 16 days by Ki-67 staining-based immunohistochemical analysis; format: functional, organism-based; outline: as §2
[27] = molecular target: Tyrosine-protein kinase Lck (Homo sapiens) (UniProt P06239); experiment: Inhibition of partial length human wild type LCK expressed in bacterial expression system assessed as residual activity at 1 uM relative to control
Sequence of Tyrosine-protein kinase Lck (Homo sapiens) (P06239 2-509 limits assumed): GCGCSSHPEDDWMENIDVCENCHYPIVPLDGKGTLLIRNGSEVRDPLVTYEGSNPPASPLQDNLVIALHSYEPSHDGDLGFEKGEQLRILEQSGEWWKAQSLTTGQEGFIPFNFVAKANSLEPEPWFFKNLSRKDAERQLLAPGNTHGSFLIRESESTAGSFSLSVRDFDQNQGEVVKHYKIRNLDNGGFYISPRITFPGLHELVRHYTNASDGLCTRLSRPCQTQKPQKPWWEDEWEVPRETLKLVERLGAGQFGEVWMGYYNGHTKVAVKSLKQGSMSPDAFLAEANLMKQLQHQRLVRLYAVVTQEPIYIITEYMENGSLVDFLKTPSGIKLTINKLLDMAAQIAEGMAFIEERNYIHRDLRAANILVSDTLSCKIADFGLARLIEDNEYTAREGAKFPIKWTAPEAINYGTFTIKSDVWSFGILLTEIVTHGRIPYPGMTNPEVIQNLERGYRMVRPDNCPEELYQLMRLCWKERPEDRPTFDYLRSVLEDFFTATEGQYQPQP

[28] = molecular target: T1, Proto-oncogene tyrosine-protein kinase Src; experiment: Inhibition of partial length human wild type SRC expressed in bacterial expression system assessed as residual activity at 1 uM relative to control
[29] = molecular target: T2, Bcr/Abl fusion protein (Homo sapiens); conditions: BaF3
[30] = molecular target: Tyrosine-protein kinase HCK (Homo sapiens) (UniProt P08631); conditions: BaF3
Sequence of Tyrosine-protein kinase HCK (Homo sapiens) (P08631 2-526 limits assumed): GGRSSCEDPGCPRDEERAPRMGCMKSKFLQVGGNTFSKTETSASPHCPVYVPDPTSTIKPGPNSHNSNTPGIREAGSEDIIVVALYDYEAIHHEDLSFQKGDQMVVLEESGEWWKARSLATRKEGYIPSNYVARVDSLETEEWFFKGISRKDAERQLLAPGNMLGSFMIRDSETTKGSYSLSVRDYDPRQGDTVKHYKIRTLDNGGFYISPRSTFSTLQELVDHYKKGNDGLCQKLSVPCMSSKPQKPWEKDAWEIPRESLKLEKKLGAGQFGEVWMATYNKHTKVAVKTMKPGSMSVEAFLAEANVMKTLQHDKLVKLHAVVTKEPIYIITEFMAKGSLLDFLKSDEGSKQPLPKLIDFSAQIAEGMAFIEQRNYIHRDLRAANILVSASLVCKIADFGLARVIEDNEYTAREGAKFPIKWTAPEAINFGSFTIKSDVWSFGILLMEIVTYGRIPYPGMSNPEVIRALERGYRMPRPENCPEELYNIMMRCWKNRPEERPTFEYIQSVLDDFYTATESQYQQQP

BaF3 [31] = conditions: Homo sapiens
BaF3 [32] = conditions: Homo sapiens; remark: listed apart in the source
[33] = tested on: Bcr/Abl fusion protein (Homo sapiens), P00519+P11274 [Y253F]; conditions: BaF3

With CNc1nc(Nc2ccc(C)c(N)c2)ncc1C(=O)Nc1cc(NC(=O)c2cccc(C(F)(F)F)c2)ccc1C as the compound, how does the Activity (Mus musculus) read?
The Activity was “Non-toxic”.

And the IC50 [1]?
The IC50 was 292 nM.

And the IC50 [2]?
Its IC50 is over 10000 nM.

What about the IC50 [3] of the same compound?
Its IC50 is 90 nM.

And the GI50 [4]?
Its GI50 is over 10000 nM.

What about the GI50 (HEL) of the same compound?
The GI50 was over 10000 nM.

What about the GI50 at 72 h [5] of the same compound?
Its GI50 at 72 h is over 10000 nM.

And the inhibition [6]?
Its inhibition is “Active”.

And the inhibition [7]?
Its inhibition is “Active”.

What about the inhibition [8] of the same compound?
The inhibition was “Dose-dependent effect”.

And the inhibition [9]?
The inhibition was “Dose-dependent effect”.

What about the inhibition [10] of the same compound?
The inhibition was “Dose-dependent effect”.

What about the inhibition [11] of the same compound?
The inhibition was “Dose-dependent effect”.

And the inhibition [12]?
Its inhibition is “Dose-dependent effect”.

What about the inhibition [13] of the same compound?
Its inhibition is “Active”.

What about the inhibition [14] of the same compound?
The inhibition was “inactive”.

What about the Activity (K562 [15]) of the same compound?
The Activity was “Dose-dependent effect”.

And the Activity (MEG-01 [16])?
The Activity was “Dose-dependent effect”.

What about the Activity (MEG-01 [17]) of the same compound?
Its Activity is “Active”.

What about the Activity (KU812 cell line) of the same compound?
The Activity was “Active”.

And the half-life [18]?
Its half-life is 2.82 h.

What about the half-life [19] of the same compound?
Its half-life is 4.33 h.

What about the Tmax [20] of the same compound?
The Tmax was 1 h.

What about the Cmax [21] of the same compound?
Its Cmax is 368 ng/mL.

What about the clearance [22] of the same compound?
The clearance was 25.6 mL/min/kg.

And the MRT inf [23]?
The MRT inf was 5.51 h.

What about the bioavailability [24] of the same compound?
The bioavailability was 24.2%.

What about the inhibition in vivo at 50 mg/kg/day (K562 [25]) of the same compound?
The inhibition in vivo at 50 mg/kg/day was 48.3%.

And the Activity (K562 [26])?
Its Activity is “Active”.

And the Activity [27]?
The Activity was 0.3%.

What about the Activity [28] of the same compound?
Its Activity is 0.5%.

What about the GI50 [29] of the same compound?
Its GI50 is 7 nM.

And the GI50 [30]?
Its GI50 is 980 nM.

What about the GI50 (BaF3 [31]) of the same compound?
Its GI50 is 313 nM.

And the GI50 (BaF3 [32])?
The GI50 was 73 nM.

What about the GI50 [33] of the same compound?
The GI50 was 363 nM.
